21 compounds from ChEMBL document CHEMBL3351411, “Identification and synthesis of quinolizidines with anti-influenza a virus activity” (ACS Med Chem Lett, 2014) can be followed below.

One data set has as its system Influenza A virus. The data set is described as follows: Antiviral activity against Influenza A virus (A/Puerto Rico/8/34(H1N1)) infected in MDCK cells assessed as inhibition of virus-induced cytocidal activity after 48 hrs by CellTiter-Glo assay. It is filed as functional, organism-based. Conditions: A/Puerto Rico/8/1934(H1N1). The method in brief: (§1)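 MDCK cells infected with PR8 (mouse-adapted A/Puerto Rico/8/1934) or VR1679 at MOI = 1 and treated with compound at various concentrations for 2 days. Percent protection from virus killing was calculated by a formula. EC50 is the concentration giving 50% protection from the cytocidal effect. Values are mean ± SD of three independent experiments.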
(In ATP-based viability assays light output follows the ATP content of the culture.)

A short description of data set [1]: Cytotoxicity against MDCK cells assessed as reduction in cell viability after 48 hrs by CellTiter-Glo assay. It is filed as cell-based, Canis lupus familiaris. Conditions: dog. The method in brief: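 Uninfected MDCK cells were exposed to compound. CC50 is the concentration that reduced cell viability by 50%.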
The nature of data set [2]: Selectivity ratio of EC50 for Influenza A virus (A/Puerto Rico/8/34(H1N1)) infected in MDCK cells to EC50 for Influenza A virus H3N2 VR1679 infected in MDCK cells. It is filed as functional.
Data set [3] has as its system Influenza A virus H3N2. The data set is described as follows: Antiviral activity against Influenza A virus H3N2 VR1679 infected in MDCK cells assessed as inhibition of virus-induced cytocidal activity after 48 hrs by CellTiter-Glo assay. In kind it is functional, organism-based. Put shortly: as §1
In data set [4] the test system is Influenza A virus H3N2. The data set is described as follows: Antiviral activity against Influenza A virus H3N2 VR1679 infected in MDCK cells assessed as inhibition of viral nucleoprotein production at 10 uM after 6 hrs by immunostaining-based confocal microscopy. In kind it is functional, organism-based. Put shortly: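 VR1679 infected MDCK cells at MOI = 1 with compound at 10 μM for 6 h. Cells were immunostained with FITC-conjugated anti-NP antibodies and DAPI for nuclei, and viral NP was imaged by laser-scanning confocal microscopy. Infected cells without compound served as controls.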

The subject of data set [5] is Influenza A virus H3N2. The data set is described as follows: Antiviral activity against Influenza A virus H3N2 VR1679 infected in MDCK cells assessed as inhibition of virus-induced cytocidal activity compound treated 4 hrs post infection by time of addition assay. In kind it is functional, organism-based. The method in brief: (§2)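 Time-of-addition assay: MDCK cells infected with VR1679 at MOI = 0.1, with compound added before infection or at various times post-infection. Percent protection of cells from virus killing was calculated by a formula. Data are the average of two independent experiments.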

The test system of data set [6] is Influenza A virus H3N2. As to the kind of experiment: Antiviral activity against Influenza A virus H3N2 VR1679 infected in MDCK cells assessed as inhibition of virus-induced cytocidal activity compound treated 6 hrs post infection by time of addition assay. In kind it is functional, organism-based. The method in brief: as §2
Data set [7] has as its system Influenza A virus H3N2. As to the kind of experiment: Antiviral activity against Influenza A virus H3N2 VR1679 infected in MDCK cells assessed as inhibition of virus-induced cytocidal activity compound treated 2 hrs post infection by time of addition assay. It is filed as functional, organism-based. The method in brief: as §2
The test system of data set [8] is Influenza A virus H3N2. The data set is described as follows: Antiviral activity against Influenza A virus H3N2 VR1679 infected in MDCK cells assessed as inhibition of virus-induced cytocidal activity pretreated with compound before infection by time of addition assay. In kind it is functional, organism-based. Put shortly: as §2
The next data set relates to MDCK. As to the kind of experiment: Binding affinity to recombinant Influenza A virus (A/Puerto Rico/8/1934(H1N1)) nucleoprotein in culture medium assessed as protection from Influenza A virus H3N2 VR1679-induced MDCK cytocidal activity after 2 days by CellTiter-Glo assay. It is filed as cell-based. Put shortly: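 MDCK cells infected with VR1679 at MOI = 1, treated with compound with or without recombinant A/Puerto Rico/8/1934 NP at 500 μg/mL in the culture medium. Percent protection from virus killing was read 2 days after infection. Values are mean ± SD of three independent experiments.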

Structures are written as SMILES. Activity calls are given as the source filed them. The rule behind the calls is not given here. Bounds are passed on as bounds.

On to `CCN1CCCC2=C[C@H]3C[C@H](CN4CCCC[C@H]34)[C@@H]21`, for which the EC50 in the data set with Influenza A virus was found to be 7.7 µM. Also, in data set [1], the CC50 at 48 h was above 80 µM.
The corresponding values for `C1=C2CCCN(CC3CC3)[C@H]2[C@@H]2C[C@H]1[C@H]1CCCCN1C2` are 15.1 µM and above 80 µM.
The corresponding values for `O=C(c1ccc(C(=O)N2CCCC3=C[C@H]4C[C@H](CN5CCCC[C@H]45)[C@@H]32)s1)N1CCCC2=C[C@H]3C[C@H](CN4CCCC[C@H]34)[C@@H]21` are 2.4 µM and above 80 µM.
The corresponding values for `CN1CCCC2=C[C@H]3C[C@H](CN4CCCC[C@H]34)[C@@H]21` are 9.6 µM and above 80 µM.
Turning to `Cc1onc(-c2ccccc2)c1C(=O)N1CCN(c2ccc([N+](=O)[O-])cc2Cl)CC1` [NUCLEOZIN], the EC50 with Influenza A virus came out at 0.71 µM. In addition, in data set [1], the CC50 at 48 h is above 80 µM.
The corresponding values for `NC12CC3CC(CC(C3)C1)C2` [AMANTADINE] are above 80 µM and above 80 µM.
Regarding `CCOC(=O)C1=C[C@@H](OC(CC)CC)[C@H](NC(C)=O)[C@@H](N)C1` [OSELTAMIVIR], the EC50 in the data set with Influenza A virus and in the data set on Influenza A virus H3N2 [3] was above 80 µM throughout. In addition, the CC50 at 48 h in data set [1] is above 80 µM. Besides, the “Ratio EC50” value in data set [2] was above 200. In addition, the inhibition result in the data set with Influenza A virus H3N2 [4] and in the data set with Influenza A virus H3N2 [6] was “inactive” throughout. In addition, the inhibition entry in the data set on Influenza A virus H3N2 [5], in the data set on Influenza A virus H3N2 [7] and with Influenza A virus H3N2 [8] was “Active” in each case. Besides, in the data set with MDCK, the result was inactive.
`CC(C)CN1CCCC2=C[C@H]3C[C@H](CN4CCCC[C@H]34)[C@@H]21`: the concentration giving a half-maximal response (EC50) in the data set with Influenza A virus stood at 34.5 µM. Moreover, in [1], the CC50 at 48 h was above 80 µM.
The matching figures for `C1=C2CCCN(CC3CCC3)[C@H]2[C@@H]2C[C@H]1[C@H]1CCCCN1C2`: 18.8 µM and above 80 µM.
The matching figures for `O=C1CCC[C@@H]2[C@H]3CCC[N+]4([O-])CCC[C@@H](CN12)[C@@H]34` (some centres not stated) [OXYMATRINE]: above 80 µM and above 80 µM.
The corresponding values for `CN1CC2CC(C1)c1cccc(=O)n1C2` (configuration not stated) are above 80 µM and above 80 µM.
Turning to `C1=C2CCCN(CC3CCCCC3)[C@H]2[C@@H]2C[C@H]1[C@H]1CCCCN1C2`, the concentration giving a half-maximal response (EC50) in the data set on Influenza A virus came out at 29.3 µM. The CC50 at 48 h in [1] was above 80 µM.
The corresponding values for `C1CCN2C[C@@H]3C[C@@H](CN4CCCC[C@H]34)[C@H]2C1` are 21.3 µM and above 80 µM.
In the case of `O=C1CCC[C@@H]2[C@H]3CCCN4CCC[C@@H](CN12)[C@@H]34` [MATRINE], the EC50 in the data set with Influenza A virus is above 80 µM. The CC50 at 48 h in data set [1] was above 80 µM.
On to `C1CN[C@@H]2C(C1)C[C@H]1C[C@@H]2CN2CCCC[C@H]12` (mixture of isomers), for which, in the data set with Influenza A virus, the EC50 was determined as 11.2 µM. Moreover, the CC50 at 48 h in [1] was above 80 µM.
In the case of `CN1CCC[C@@H]2C[C@H]3C[C@H](CN4CCCC[C@H]34)[C@@H]21`, the EC50 with Influenza A virus was 6.2 µM. Further, the CC50 at 48 h in data set [1] is above 80 µM. In addition, the inhibition entry in the data set with Influenza A virus H3N2 [3], in the data set on Influenza A virus H3N2 [4], in the data set with Influenza A virus H3N2 [5], with Influenza A virus H3N2 [7] and in the data set on Influenza A virus H3N2 [8] was “Active” each time. In addition, the inhibition result with Influenza A virus H3N2 [6] was “inactive”. The outcome in the data set on MDCK was Active.
Take `C1CCN2C[C@@H]3C[C@@H](CN4CCCC[C@@H]34)[C@H]2C1` [SPARTEINE]: in the data set on Influenza A virus, the EC50 worked out at 19.7 µM. In data set [1], the CC50 at 48 h is above 80 µM.
The matching figures for `CN1CCC[C@H]2C[C@H]3C[C@H](CN4CCCC[C@H]34)[C@@H]21`: 8.1 µM and above 80 µM.
The matching figures for `C1=C2CCCN[C@H]2[C@@H]2C[C@H]1[C@H]1CCCCN1C2`: 14.5 µM and above 80 µM.
Turning to `O=c1cccc2n1C[C@@H]1CNC[C@H]2C1` [CYTISINICLINE], the EC50 in the data set with Influenza A virus is above 80 µM. The 50% cytotoxic concentration (CC50) at 48 h in [1] was above 80 µM.
Take `O=C(NCCN1CCCC2=C[C@H]3C[C@H](CN4CCCC[C@H]34)[C@@H]21)c1ccccc1F`: the half-maximal effective concentration (EC50) with Influenza A virus came to 5.5 µM. Besides, in data set [1], the CC50 at 48 h is above 80 µM.

What is called EC50 is the midpoint of the concentration-response curve. One may read the CC50 as the concentration that lowers cell viability or growth by half.
